Bioassay records as filed in PubChem.
Hits are enriched below; roughly 0.4% of the tested compounds scored in any of these assays.
TbMetRS inhib: blocks T. brucei methionyl-tRNA synthetase activity; AID 624268; purified T. brucei MetRS, ATP depletion, Kinase-Glo luminescence; inhibition, % at 11.9 µM; 360,000 compounds, 0.4% hits;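 active = inhibition above a per-plate cutoff of the control wells' mean inhibition plus 3 SD, cut at about 5.5% in these data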;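 note: 0% = DMSO wells median and 100% = median of wells with control inhibitor compound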
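Material – parasite MetRS enzyme · Medium – HEPES-MgCl2-KCl buffer plus DTT, spermine, BSA, pyrophosphatase · Reagent – ATP, methionine and E. coli bulk tRNA substrates · Times – 15 min enzyme-compound preincubation, 2 h reaction, 10 min detection, 25 °C · Measured by – luminescence of leftover ATP · Evaluation – percent inhibition relative to median high and low control wells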
ERp5 block: inhibitors of human ERp5; Q15084; ERp5 insulin aggregation, absorbance 650 nm, 90 min; inhibition, % at 9.99 µM; 350,000 compounds, 0.05% hits;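 active = mean replicate inhibition above about 25%, with every replicate also reaching it, limit read from the data, passing the limit was not always enough; inconclusive = only one of those two criteria met; inactive = neither criterion met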
Target sequence (Q15084 whole entry, looked up): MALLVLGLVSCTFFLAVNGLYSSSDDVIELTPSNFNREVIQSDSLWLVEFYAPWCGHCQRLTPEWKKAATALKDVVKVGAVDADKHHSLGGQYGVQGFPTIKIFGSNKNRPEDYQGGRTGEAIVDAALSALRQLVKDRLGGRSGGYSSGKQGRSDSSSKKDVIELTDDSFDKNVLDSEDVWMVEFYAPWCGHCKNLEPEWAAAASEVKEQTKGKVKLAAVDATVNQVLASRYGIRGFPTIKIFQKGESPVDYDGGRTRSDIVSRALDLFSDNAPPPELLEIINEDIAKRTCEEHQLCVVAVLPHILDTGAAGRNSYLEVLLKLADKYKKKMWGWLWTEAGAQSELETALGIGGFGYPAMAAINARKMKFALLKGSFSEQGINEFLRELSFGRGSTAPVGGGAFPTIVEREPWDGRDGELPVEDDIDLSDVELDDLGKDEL
PDI inh: PDI (human) enzyme inhibition. P07237. inhibition, % at 10 µM. PDI insulin aggregation turbidity, A650, 90 min. 350,000 compounds, 0.052% hits;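 active = mean inhibition across replicates of 30% or more, whatever share of single replicates reach that level; inconclusive = mean inhibition below 30% while every single replicate reaches 30%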
TbMetRS confirm: Trypanosoma brucei MetRS inhibition confirmed; shares compounds with TbMetRS inhib; T. brucei MetRS enzyme, luminescence (ATP depletion); inhibition, % at 11.9 µM; 1,400 compounds, 93% hits; AID 624412; in the data active = inhibition above about 7%
Jurkat cytotox: kills Jurkat cells in T. brucei MetRS counterscreen; shares compounds with TbMetRS inhib; Jurkat cells viability, ATP luminescence; inhibition, % at 8.3 µM; 1,400 compounds, 12% hits; AID 624413; in the data active = inhibition above about 15%;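 note: 0% = vehicle and 100% = reference inhibitor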
TbMetRS FP orth: orthogonal test for Trypanosoma brucei MetRS inhibitors | shares compounds with TbMetRS inhib | purified T. brucei MetRS, fluorescence polarization | inhibition, % at 11.9 µM | 1,400 compounds, 44% hits | AID 651607; in the data active = inhibition above about 17%;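 note: 0% = vehicle wells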
* hit, by the source's call; ? = inconclusive; . = not tested or not shown; ! = not active in a repeat.

SMILES | TbMetRS inhib | ERp5 block | PDI inh | others
Cc1ccccc1-c1ccc([C@H]2[C@@H](CO)N3CCCCN(C(=O)Cc4ccccn4)C[C@@H]23)cc1 | . | -2 | .
Clc1ccc(C(c2ccc(Cl)cc2)n2cc[n+](CC(OCc3ccc(Cl)cc3Cl)c3ccc(Cl)cc3Cl)c2)cc1 (centres undefined) | 8.7* | -3 | 3 | TbMetRS confirm=13*;Jurkat cytotox=82*;TbMetRS FP orth=178*
N#Cc1cn(C2OC(CO)C(O)C2O)c2ncnc(N)c12 (centres undefined) | 0 | 7 | -3
O=C(O)CC1OCC=C2CN3CCC45C6=CC(=O)C(=O)C([N+](=O)[O-])=C6NC4C1C2CC35 (centres undefined) | 1 | . | 75*
Cc1ccc(OC(=O)N(C)C[C@@H]2OCc3ccccc3-c3c(n(C)c4ccccc34)C(=O)N([C@@H](C)CO)C[C@H]2C)cc1 | . | -2 | .
CCN(CC)C(=O)c1ccc(NC(=O)c2cccc(C(F)(F)F)c2)cc1 | 0 | 2 | -1
C/C=C/c1ccc([C@@H]2[C@H](CO)N3CCCCN(C(=O)Cc4cccnc4)C[C@@H]23)cc1 | . | -3 | .
O=C(Cc1cccnc1)N1CCCCN2[C@H](CO)[C@@H](c3ccc(C#CC4CC4)cc3)[C@H]2C1 | . | 1 | .
COCCCNC(=O)c1c(N)n(Cc2ccco2)c2nc3ccccc3nc12 | 0 | -2 | 8
Clc1ccc(CSC(Cn2ccnc2)c2ccc(Cl)cc2Cl)cc1 (centres undefined) | 0 | 1 | -13
CCN1C[C@]2(COC(=O)c3ccccc3N)CC[C@H](OC)C34[C@@H]5C[C@H]6[C@H](OC)[C@@H]5[C@](O)(C[C@@H]6OC)[C@@](O)([C@H]13)[C@@H](OC)[C@@H]42 | -1 | 2 | 45*
CN(C)Cc1c[nH]c2ccc([N+](=O)[O-])cc12 | 0 | 3 | -7
CCCNC(=O)N1[C@@H]2Cn3c(ccc(-c4ccccc4OC)c3=O)[C@H]1[C@@H](C(=O)OC)[C@@H]2CO | . | -2 | .
CC1=C2C[C@H]3[C@@H](CC=C4C[C@@H](O)CC[C@@]43C)[C@@H]2CC[C@]12O[C@@H]1C[C@H](C)CN[C@@H]1C2C (some centres undefined) | . | -7 | .
O=C(Cc1ccccc1)N1C[C@H]2[C@@H](c3ccccc31)[C@H](CO)N2Cc1ccccc1 | . | 1 | .
CSc1ccc(C(=O)C2CCCN(Cc3cccnc3)C2)cc1 (centres undefined) | 0 | 4 | -1
COC(=O)[C@@H]1[C@@H](CO)[C@@H]2Cn3c(ccc(-c4ccccc4F)c3=O)[C@H]1N2Cc1ccncc1 | . | -6 | .
CCN1CC2(COC(=O)c3ccccc3N)CCC(OC)C34C5CC6C(OC)CC(O)(C5C6OC)C(O)(C(OC)C23)C14 (centres undefined) | 0 | . | ?
CC(C)NC(=O)N1[C@@H]2c3ccc(-c4cccc(C(=O)N(C)C)c4)c(=O)n3C[C@H]1[C@H](CO)[C@H]2C(=O)O | . | 5 | .
O=C1C(=O)c2ccccc2-c2ccccc21 | 38* | 4 | 167*
CN1CCN(CCOC2c3ccccc3CSc3ccc(Cl)cc32)CC1 (centres undefined) | 0 | . | 32*
O=C(O)CC1OCC=C2CN3CCC45c6ccccc6NC4C1C2CC35 (centres undefined) | -1 | 2 | -9
COC(=O)[C@@H]1[C@@H](CO)[C@@H]2Cn3c(ccc(-c4cccnc4)c3=O)[C@H]1N2S(=O)(=O)c1ccccc1F | . | 3 | .
C[C@H]1CN([C@@H](C)CO)C(=O)CCCn2cc(nn2)CO[C@@H]1CN(C)C(=O)Oc1ccc2ccccc2c1 | . | -7 | .
CCOC(=O)c1c(NS(=O)(=O)c2ccccc2)n(CCCOC)c2nc3ccccc3nc12 | 14* | . | -14 | TbMetRS confirm=5;Jurkat cytotox=10;TbMetRS FP orth=3
SMILES | TbMetRS inhib | ERp5 block | PDI inh | others
O=C(Cc1ccccn1)N1CC2(C1)[C@H](c1ccccc1)[C@@H](CO)N2Cc1ccccn1 | . | -1 | .
Nc1c(C(=O)NCC2CCCO2)c2nc3ccccc3nc2n1Cc1ccco1 (centres undefined) | 0 | -7 | 2
Cc1ccc2nc3c(cc2c1)CC1(C(=O)N(C)C(=O)N(C)C1=O)C1COCCN31 (centres undefined) | 7.1* | . | -5 | TbMetRS confirm=4;Jurkat cytotox=-5;TbMetRS FP orth=7
COc1ccc(-c2nc3ccccc3c(=O)n2-c2ccc(OC)cc2)cc1 | -1 | 4 | 5
Cc1nc2c(=O)n(C)c(=O)nc-2n(C)n1 | 30* | . | 189* | TbMetRS confirm=22*;Jurkat cytotox=91*;TbMetRS FP orth=12
Cc1ccc2nc3c(cc2c1)CC1(C(=O)N(C)C(=O)N(C)C1=O)C1CCCCN31 (centres undefined) | 1 | . | -1
CN(C)Cc1c[nH]c2cc([N+](=O)[O-])ccc12 | 6.7* | -3 | -5 | TbMetRS confirm=30*;Jurkat cytotox=-3;TbMetRS FP orth=14
CN1C(=O)C(Cc2nc3ccccc3c(=O)n2-c2ccccc2)c2ccccc21 (centres undefined) | 0 | . | 0
COc1ccc(Cn2c(N)c(C(=O)NCc3ccco3)c3nc4ccccc4nc32)cc1OC | 8.0* | . | -7 | TbMetRS confirm=5;Jurkat cytotox=14;TbMetRS FP orth=11
COC(=O)[C@H]1[C@H](CO)[C@H]2Cn3c(ccc(/C=C/c4ccccc4)c3=O)[C@@H]1N2C(=O)C1CC1 | . | -5 | .
O=C1Nc2ccccc2C1Cc1nc2ccccc2c(=O)n1-c1ccccc1 (centres undefined) | 9.1* | 14 | 0 | TbMetRS confirm=6.2*;Jurkat cytotox=-5;TbMetRS FP orth=10
COC(=O)[C@H]1[C@H](CO)[C@H]2Cn3c(ccc(-c4ccccc4F)c3=O)[C@@H]1N2 | . | 5 | .
CCn1nc(-c2ccccc2)nc2c(=O)n(C)c(=O)nc1-2 | 27* | . | .
COc1ccccc1CN1[C@H](CO)[C@@H](c2ccccc2)C12CN(C(=O)Cc1ccccc1)C2 | . | 3 | .
Clc1ccc(COC(Cn2ccnc2)c2ccc(Cl)cc2Cl)cc1 (centres undefined) | 6.1* | -2 | -1 | TbMetRS confirm=20*;Jurkat cytotox=13;TbMetRS FP orth=14
COC(=O)[C@@H]1[C@@H](CO)[C@@H]2Cn3c(cccc3=O)[C@H]1N2C(=O)C1CCCC1 | . | 0 | .
COC1/C=C/C=C(\C)Cc2cc(O)c(Cl)c(c2)N(C)C(=O)CC(OC(=O)C(C)C)C2(C)OC2C(C)C2CC1(O)NC(=O)O2 (centres undefined) | 0 | 6 | 63*
Clc1ccc2c(c1)C(OC1CN3CCC1CC3)c1ccccc1CS2 (centres undefined) | 0 | -3 | 2
CSc1ccc(C(=O)C2CCCN(Cc3cc4ccccc4[nH]3)C2)cc1 (centres undefined) | 7.1* | 6 | 3 | TbMetRS confirm=15*;Jurkat cytotox=8;TbMetRS FP orth=-2
O=C(O)[C@H]1[C@H](CO)[C@H]2Cn3c(ccc(-c4ccccc4)c3=O)[C@@H]1N2C(=O)C1CCCCC1 | . | 9 | .
